Results on 14 compounds are retold here after ChEMBL document CHEMBL4270656, “Synthesis and evaluation of 2-substituted 4(3H)-quinazolinone thioether derivatives as monoamine oxidase inhibitors” (Bioorg Med Chem, 2018).

The target in data set [1] is T1, Amine oxidase [flavin-containing] A (Homo sapiens, UniProt P21397).
T1 sequence (P21397 whole entry): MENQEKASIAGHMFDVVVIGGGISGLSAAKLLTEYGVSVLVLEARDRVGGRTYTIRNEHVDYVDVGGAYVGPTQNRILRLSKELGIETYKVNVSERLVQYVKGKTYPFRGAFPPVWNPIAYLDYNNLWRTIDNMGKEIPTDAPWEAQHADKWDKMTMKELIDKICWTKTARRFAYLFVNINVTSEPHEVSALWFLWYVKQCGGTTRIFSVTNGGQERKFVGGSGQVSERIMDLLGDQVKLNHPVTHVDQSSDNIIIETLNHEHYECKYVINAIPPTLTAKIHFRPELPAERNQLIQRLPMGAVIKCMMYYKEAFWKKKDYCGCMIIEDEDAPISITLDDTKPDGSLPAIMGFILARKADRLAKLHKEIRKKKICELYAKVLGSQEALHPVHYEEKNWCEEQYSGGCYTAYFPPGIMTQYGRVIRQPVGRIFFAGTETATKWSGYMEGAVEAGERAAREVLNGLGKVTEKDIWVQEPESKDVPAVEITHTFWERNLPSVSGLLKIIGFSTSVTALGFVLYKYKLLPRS
Nature of the data set: Inhibition of recombinant human MAO-A at 100 uM using kynuramine as substrate after 20 mins by fluorescence spectrophotometric analysis. In short, it runs like this: (§1)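 Recombinant human enzyme from insect-cell microsomes, MAO-A 0.0075 or MAO-B 0.015 mg protein/mL, in 100 mM potassium phosphate pH 7.4 made isotonic with KCl. Kynuramine 50 µM, inhibitor up to 100 µM, DMSO 4% final. 20 min at 37 °C, stopped with 2 N NaOH. 4-Hydroxyquinoline read by fluorescence (ex 310/em 400 nm) against a calibration curve.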

The next data set is filed under the species Homo sapiens. Nature of the data set: Selectivity index, ratio of IC50 for recombinant human MAO-A by IC50 for recombinant human MAO-B. In short, it runs like this: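 IC50 values for MAO-A and MAO-B taken from kynuramine fluorescence assays (0.003–100 µM inhibitor, 20 min at 37 °C) and fitted by one-site competition. Triplicate means. Index is IC50(MAO-A)/IC50(MAO-B).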

Data set [2] deals with T2, Amine oxidase [flavin-containing] B (Homo sapiens, UniProt P27338).
T2 sequence (P27338 whole entry): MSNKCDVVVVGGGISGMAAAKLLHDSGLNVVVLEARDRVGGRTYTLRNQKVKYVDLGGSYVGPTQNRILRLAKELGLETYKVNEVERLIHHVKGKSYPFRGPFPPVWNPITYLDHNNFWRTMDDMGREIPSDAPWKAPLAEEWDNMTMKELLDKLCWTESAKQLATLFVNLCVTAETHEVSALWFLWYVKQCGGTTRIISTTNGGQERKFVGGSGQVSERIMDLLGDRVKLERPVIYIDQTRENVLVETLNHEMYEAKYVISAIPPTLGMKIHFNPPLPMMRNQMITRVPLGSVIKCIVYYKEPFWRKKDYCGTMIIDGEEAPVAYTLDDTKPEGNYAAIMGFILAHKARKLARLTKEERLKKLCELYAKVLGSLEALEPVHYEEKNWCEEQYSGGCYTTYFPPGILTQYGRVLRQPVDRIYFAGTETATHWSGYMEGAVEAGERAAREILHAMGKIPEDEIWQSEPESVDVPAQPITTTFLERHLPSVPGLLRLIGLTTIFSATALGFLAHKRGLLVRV
Nature of the data set: Inhibition of recombinant human MAO-B using kynuramine as substrate after 20 mins by fluorescence spectrophotometric analysis.

Data set [3] has as its target T2, Amine oxidase [flavin-containing] B. The data set is described as follows: Inhibition of recombinant human MAO-B using kynuramine as substrate assessed as enzyme activity recovered after 20 mins by fluorescence spectrophotometric analysis. Also on record: scale not given: the % may be the effect or the level left. Summed up:
(§2)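 Pre-incubated 15 min at 37 °C, then dialysed 24 h at 4 °C (10 kDa cut-off) with buffer changes at 3 and 7 h. Diluted twofold with kynuramine (50 µM final), run 20 min at 37 °C, read by fluorescence. Triplicate; activity relative to inhibitor-free dialysed control.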

Data set [4] shares this target. The data set is described as follows: Reversible inhibition of recombinant human MAO-B using kynuramine as substrate assessed as recovery of enzyme activity at 4 times IC50 preincubated for 15 mins followed by dialysis for 24 hrs and subsequent addition of substrate measured after 20 mins by fluorescence spectrophotometric analysis relative to control. Also on record: scale not given: the % may be the effect or the level left. In short, it runs like this: as §2

For data set [5] the target is unchanged. The data set is described as follows: Competitive inhibition of recombinant human MAO-B using kynuramine as substrate after 20 mins by Lineweaver-Burk plot analysis. In short, it runs like this:
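Human MAO-B (insect-cell microsome, 0.015 mg/mL final) in 100 mM potassium phosphate pH 7.4 made isotonic with KCl. Six Lineweaver-Burk plots: one without inhibitor and five at 1/4, 1/2, 3/4, 1 and 1 1/4 × IC50. Kynuramine 15–250 µM, eight levels per plot. 20 min at 37 °C, NaOH stop, 4-hydroxyquinoline fluorescence. Ki taken from slopes plotted against inhibitor concentration.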

Data set [6] shares this target. Nature of the data set: Inhibition of recombinant human MAO-B at 100 uM using kynuramine as substrate after 20 mins by fluorescence spectrophotometric analysis. In short, it runs like this:
as §1

Usually IC50 stands for the concentration at which inhibition is half-maximal. Regarding `Oc1nc(SCc2cccc(F)c2)nc2ccccc12`, the “inhibition (INH)” value in data set [1] is listed as “Not Active”. Further, the Ratio IC50 in the data set listed under Homo sapiens was > 40. Moreover, in data set [2], the IC50 is 2500 nM.
For `Oc1nc(SCc2cccc(Cl)c2)nc2ccccc12`, in that order: “Not Active”, > 435 and 230 nM.
Take `O=c1[nH]c(SCc2ccccc2)nc2ccccc12`: the “inhibition (INH)” value in data set [1] is recorded as “Not Active”. Moreover, in the data set filed under Homo sapiens, the Ratio IC50 was > 33. Besides, the IC50 in data set [2] is 3030 nM.
Regarding `Oc1nc(SCCOc2ccccc2)nc2ccccc12`, the “inhibition (INH)” value in data set [1] is “Not Active”. Further, the Ratio IC50 in the data set listed under Homo sapiens was > 81. Also, the IC50 in data set [2] worked out at 1240 nM.
For `O=c1[nH]c(SCCCc2ccccc2)nc2ccccc12`, in that order: “Not Active”, > 17 and 5990 nM.
On to `O=c1[nH]c(SCc2cccc(Br)c2)nc2ccccc12`, for which the “inhibition (INH)” value in data set [1] is “Not Active”. Besides, the Ratio IC50 in the data set listed under Homo sapiens was > 481. Further, the IC50 in data set [2] came out at 208 nM.
Broadly, the Ki is a dissociation constant, usually derived from enzyme kinetics or from competition with a known ligand. With `O=c1[nH]c(SCc2cccc(I)c2)nc2ccccc12`, in data set [1], the “inhibition (INH)” value is on record as “Not Active”. Further, the Activity is 46% in data set [3] and 108% in data set [4]. The Ratio IC50 in the data set filed under Homo sapiens is > 704. Also, the IC50 in data set [2] is 142 nM. For the same compound, the Ki in data set [5] amounted to 68 nM.
On to `O=C(CSc1nc(O)c2ccccc2n1)c1ccccc1`, for which the “inhibition (INH)” value in data set [1] was “Not Active”. Further, the Ratio IC50 in the data set listed under Homo sapiens was > 3.1. In data set [2], the IC50 was determined as 31800 nM.
For the compound `O=c1[nH]c(SCc2ccncc2)nc2ccccc12`, the “inhibition (INH)” value in data set [1] and in data set [6] was “Not Active” throughout.
For the compound `O=c1[nH]c(SCc2ccc(Br)cc2)nc2ccccc12`, the “inhibition (INH)” value in data set [1] is given as “Not Active”. In addition, in the data set filed under Homo sapiens, the Ratio IC50 was > 128. For the same compound, the IC50 in data set [2] stood at 779 nM.
For `Oc1nc(SCc2ccc(Cl)cc2)nc2ccccc12`, in that order: “Not Active”, > 207 and 482 nM.
For `O=c1[nH]c(SCc2ccc(F)cc2)nc2ccccc12`, in that order: “Not Active”, > 177 and 566 nM.
In the case of `O=c1[nH]c(SCc2ccc(C(F)(F)F)cc2)nc2ccccc12`, the “inhibition (INH)” value in data set [1] is listed as “Not Active”. In addition, in the data set listed under Homo sapiens, the Ratio IC50 is > 143. Besides, in data set [2], the IC50 amounted to 700 nM.
For `O=c1[nH]c(SCc2ccc(I)cc2)nc2ccccc12`, the “inhibition (INH)” value in data set [1] and in data set [6] was “Not Active” in each case.
